# Results as given in ChEMBL document CHEMBL1129622, “Synthesis of non-nucleoside analogs of toyocamycin, sangivamycin, and thiosangivamycin: the effect of certain 4- and 4,6-substituents on the antiviral activity of pyrrolo[2,3-d]pyrimidines” (J Med Chem, 1996).
# Assays:
# HFF = assay: Cytotoxicity produced in human foreskin fibroblasts (HFF) cells estimated by visual scoring of cells unaffected by virus infection.; assay type: ADME, cell-based
# How it was run: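 Uninfected HFF cells in the HCMV plaque-reduction plates were examined at 35-fold magnification on the day of plaque staining. Drug-induced cytopathology was scored 0–4. IC50 from regression of percent inhibition against log concentration, average of two or more experiments.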
# KB = assay: Cytotoxicity (growth inhibition) against human epidermoid oral carcinoma KB cell line.; assay type: functional, cell-based
# How it was run: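 KB cells grown in MEM(H) with 10% calf serum. Cytotoxicity measured by a staining method. IC50 from linear regression of percent inhibition against log drug concentration, average of two or more experiments.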
# Human betaherpesvirus 5 [1] = assay: Antiviral activity against human cytomegalovirus (HCMV) in plaque reduction assay; assay type: functional, organism-based
# How it was run: (§1)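 Plaque reduction in HFF monolayers (MEM(E), 10% FBS) infected with a 0.2 mL inoculum of ca. 100 PFU HCMV Towne strain. Compounds were dissolved in the overlay medium. IC50 from linear regression of percent inhibition against log concentration, average of two or more experiments. Ganciclovir positive control.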
# Human alphaherpesvirus 1 [2] = assay: Antiviral activity against herpes simplex virus type 1 using ELISA; assay type: functional, organism-based
# Human betaherpesvirus 5 [3] = assay: Antiviral activity against human cytomegalovirus by plaque reduction assay; assay type: functional, organism-based; how it was run: as §1
# Human betaherpesvirus 5 [4] = assay: Antiviral activity against human cytomegalo virus using ELISA; assay type: functional, organism-based
# How it was run: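 HCMV (Towne strain, plaque-purified isolate P0) measured by enzyme immunoassay in MRC-5 human embryonic lung cells grown in MEM(E) with 10% FBS. IC50 from linear regression of percent inhibition against log concentration, averaged over two or more experiments. Ganciclovir positive control.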
# [5] = Half life was determined; assay type: ADME
# Human alphaherpesvirus 1 [6] = assay: Antiviral activity against herpes simplex virus using ELISA; assay type: functional, organism-based
# Human alphaherpesvirus 1 [7] = assay: Inhibitory concentration against HSV-1; assay type: functional, organism-based
IC50 (Human betaherpesvirus 5 [3]),Structure (SMILES),IC50 (HFF),IC50 (KB),further results
–,CCOCn1cc(C(=N)S)c2c(N)ncnc21,> 32 µM,60 µM,–
–,N#Cc1c(N)n(Cc2ccccc2)c2ncnc(N)c12,100 µM,34 µM,IC50 (Human betaherpesvirus 5 [1]): 3.3 µM; IC50 (Human alphaherpesvirus 1 [2]): 10 µM
> 100 µM,COCCOCn1cc(C(=N)S)c2c(S)ncnc21,–,–,–
> 100 µM,COCCOCn1cc(C(=N)S)c2c(N(C)C)ncnc21,–,–,T1/2 [5]: 150 h
> 100 µM,COCCOCn1cc(C#N)c2c(N(C)C)ncnc21,–,–,–
> 100 µM,COCCOCn1cc(C#N)c2cncnc21,–,–,–
–,Cc1ccc(Cn2c(N)c(C#N)c3c(N)ncnc32)cc1,32 µM,> 100 µM,IC50 (Human betaherpesvirus 5 [1]): 0.3 µM; IC50 (Human alphaherpesvirus 1 [2]): 60 µM
> 100 µM,CCOCn1cc(C(=N)S)c2cncnc21,–,–,–
–,COCCOCn1cc(C#N)c2c(N)ncnc21,> 100 µM,> 100 µM,IC50 (Human alphaherpesvirus 1 [6]): > 100 µM
> 100 µM,CCOCn1cc(C#N)c2c(N(C)C)ncnc21,–,–,–
> 100 µM,CNc1c(C#N)c2c(N)ncnc2n1COCCOC,> 100 µM,> 100 µM,IC50 (Human alphaherpesvirus 1 [6]): > 100 µM
> 100 µM,COCCOCn1c(Br)c(C#N)c2c(N)ncnc21,> 100 µM,> 100 µM,–
–,CCCn1c(N)c(C#N)c2c(N)ncnc21,100 µM,15 µM,IC50 (Human betaherpesvirus 5 [1]): 0.5 µM; IC50 (Human alphaherpesvirus 1 [2]): 2.5 µM
> 100 µM,CCOCn1cc(C#N)c2c(OC)ncnc21,–,–,–
> 100 µM,COCCOCn1cc(C(=N)S)c2c(OC)ncnc21,–,–,–
16 µM,CCOCn1c(N)c(C(=N)S)c2c(N)ncnc21,> 100 µM,> 320 µM,IC50 (Human alphaherpesvirus 1 [6]): 100 µM; IC50 (Human betaherpesvirus 5 [4]): 45 µM
> 100 µM,CCOCn1cc(C#N)c2c(OCC)ncnc21,–,–,–
> 100 µM,Nc1nc2c(ncn2COCCO)c(=O)[nH]1 [ACYCLOVIR],> 100 µM,> 100 µM,–
> 100 µM,CCOCn1cc(C#N)c2c(Cl)ncnc21,–,–,–
> 100 µM,COCCOCn1cc(C#N)c2c(O)ncnc21,–,–,–
> 100 µM,CCOCn1cc(C#N)c2c(NC)ncnc21,–,–,–
8.2 µM,COCCOCn1c(N)c(C#N)c2c(N)ncnc21,> 100 µM,210 µM,IC50 (Human alphaherpesvirus 1 [6]): > 100 µM; IC50 (Human betaherpesvirus 5 [4]): 9 µM
> 100 µM,CCNc1ncnc2c1c(C(=N)S)cn2COCCOC,–,–,–
> 100 µM,COCCOCn1cc(C#N)c2c(S)ncnc21,–,–,–
2.8 µM,N#Cc1c(N)n(COCc2ccccc2)c2ncnc(N)c12,> 100 µM,118 µM,IC50 (Human alphaherpesvirus 1 [6]): 12.5 µM; IC50 (Human betaherpesvirus 5 [4]): 9 µM
–,COc1ccc(Cn2c(N)c(C#N)c3c(N)ncnc32)cc1,100 µM,50 µM,IC50 (Human betaherpesvirus 5 [1]): 9 µM; IC50 (Human alphaherpesvirus 1 [2]): 10 µM
> 100 µM,CCOCn1cc(C(=N)S)c2c(OCC)ncnc21,–,–,–
> 100 µM,CNc1ncnc2c1c(C#N)cn2COCCOC,–,–,–

IC50 (Human betaherpesvirus 5 [3]),Structure (SMILES),IC50 (HFF),IC50 (KB),further results
20 µM,CNc1ncnc2c1c(C(=N)S)cn2COCCOC,–,–,IC50 (Human alphaherpesvirus 1 [7]): 30 µM
> 100 µM,CCOCn1cc(C#N)c2cncnc21,–,–,–
> 100 µM,CCOCn1cc(C(=N)S)c2c(N(C)C)ncnc21,–,–,–
> 100 µM,COCCOCn1cc(C(=N)S)c2c(O)ncnc21,–,–,–
> 100 µM,CCNc1ncnc2c1c(C(=N)S)cn2COCC,–,–,–
16 µM,NC(=S)c1c(N)n(COCc2ccccc2)c2ncnc(N)c12,> 100 µM,225 µM,IC50 (Human alphaherpesvirus 1 [6]): 60 µM; IC50 (Human betaherpesvirus 5 [4]): 19 µM
> 100 µM,CCOCn1cc(C#N)c2c(N)ncnc21,> 100 µM,> 100 µM,–
–,C=CCn1c(N)c(C#N)c2c(N)ncnc21,100 µM,> 100 µM,IC50 (Human betaherpesvirus 5 [1]): 1.9 µM; IC50 (Human alphaherpesvirus 1 [2]): 40 µM
> 100 µM,N#Cc1c(Br)n(COCc2ccccc2)c2ncnc(N)c12,> 100 µM,> 100 µM,–
7.2 µM,CCOCn1c(N)c(C#N)c2c(N)ncnc21,> 100 µM,138 µM,IC50 (Human alphaherpesvirus 1 [6]): 68 µM; IC50 (Human betaherpesvirus 5 [4]): 12 µM
> 100 µM,COCCOCn1cc(C#N)c2c(OC)ncnc21,–,–,–
–,Cc1cccc(Cn2c(N)c(C#N)c3c(N)ncnc32)c1,100 µM,> 100 µM,IC50 (Human betaherpesvirus 5 [1]): 32 µM; IC50 (Human alphaherpesvirus 1 [2]): > 100 µM
> 100 µM,CCOCn1cc(C#N)c2c(S)ncnc21,–,–,–
> 100 µM,CCOCn1cc(C(=N)S)c2c(OC)ncnc21,–,–,–
5 µM,COCCOCn1c(N)c(C(N)=S)c2c(N)ncnc21,> 100 µM,> 320 µM,IC50 (Human alphaherpesvirus 1 [6]): 100 µM; IC50 (Human betaherpesvirus 5 [4]): 20 µM
–,Nc1nc2c(ncn2COC(CO)CO)c(=O)[nH]1 [GANCICLOVIR],> 100 µM,> 320 µM,IC50 (Human betaherpesvirus 5 [4]): 2.2 µM
> 100 µM,COCCOCn1cc(C(=N)S)c2cncnc21,–,–,–
20 µM,CCOCn1cc(C(=N)S)c2c(NC)ncnc21,–,–,–
> 100 µM,CCOCn1cc(C(=N)S)c2c(O)ncnc21,–,–,–
> 100 µM,CCOCn1cc(C#N)c2c(O)ncnc21,–,–,–
> 100 µM,CCOc1ncnc2c1c(C#N)cn2COCCOC,–,–,–
> 100 µM,CCOCn1c(Br)c(C#N)c2c(N)ncnc21,> 100 µM,> 100 µM,–
> 100 µM,CCNc1ncnc2c1c(C#N)cn2COCC,–,–,–
> 100 µM,NC(=O)c1c(N)n(COCc2ccccc2)c2ncnc(N)c12,> 100 µM,> 100 µM,IC50 (Human betaherpesvirus 5 [4]): > 100 µM
> 100 µM,CCNc1ncnc2c1c(C#N)cn2COCCOC,–,–,–
> 100 µM,COCCOCn1c(N(C)C)c(C#N)c2c(N)ncnc21,> 100 µM,> 100 µM,IC50 (Human alphaherpesvirus 1 [6]): > 100 µM
> 100 µM,COCCOCn1cc(C#N)c2c(Cl)ncnc21,–,–,–

Structure (SMILES),IC50 (Human betaherpesvirus 5 [3]),IC50 (HFF),IC50 (KB),further results
COCCOCn1c(N)c(C(N)=O)c2c(N)ncnc21,> 100 µM,> 100 µM,> 100 µM,IC50 (Human betaherpesvirus 5 [4]): > 100 µM
COCCOCn1cc(C(N)=S)c2c(N)ncnc21,1.3 µM,> 100 µM,–,–
CCOCn1c(N)c(C(N)=O)c2c(N)ncnc21,> 100 µM,> 100 µM,> 100 µM,IC50 (Human betaherpesvirus 5 [4]): > 100 µM
